# Reference: ChEMBL document CHEMBL3112425, “Design, synthesis, and structure-activity relationship studies of a potent PACE4 inhibitor” (J Med Chem, 2014)
# Square brackets hold non-standard residues; d marks the D form. Peptide text beside a SMILES is read from it. * marks the point of attachment. NH(4-amidinobenzyl) = N=C(N)c1ccc(CN*)cc1; Nle = CCCC[C@H](N)C(=O)O
# Experiments:
# [1] = target: T1, Proprotein convertase subtilisin/kexin type 6 (Homo sapiens, UniProt P29122); experiment: Inhibition of human recombinant PACE4 expressed in drosophila schneider 2 cells using pyroGlu-Arg-Thr-Lys-Arg-AMC as substrate after 1 hr
# T1 sequence (P29122 whole entry): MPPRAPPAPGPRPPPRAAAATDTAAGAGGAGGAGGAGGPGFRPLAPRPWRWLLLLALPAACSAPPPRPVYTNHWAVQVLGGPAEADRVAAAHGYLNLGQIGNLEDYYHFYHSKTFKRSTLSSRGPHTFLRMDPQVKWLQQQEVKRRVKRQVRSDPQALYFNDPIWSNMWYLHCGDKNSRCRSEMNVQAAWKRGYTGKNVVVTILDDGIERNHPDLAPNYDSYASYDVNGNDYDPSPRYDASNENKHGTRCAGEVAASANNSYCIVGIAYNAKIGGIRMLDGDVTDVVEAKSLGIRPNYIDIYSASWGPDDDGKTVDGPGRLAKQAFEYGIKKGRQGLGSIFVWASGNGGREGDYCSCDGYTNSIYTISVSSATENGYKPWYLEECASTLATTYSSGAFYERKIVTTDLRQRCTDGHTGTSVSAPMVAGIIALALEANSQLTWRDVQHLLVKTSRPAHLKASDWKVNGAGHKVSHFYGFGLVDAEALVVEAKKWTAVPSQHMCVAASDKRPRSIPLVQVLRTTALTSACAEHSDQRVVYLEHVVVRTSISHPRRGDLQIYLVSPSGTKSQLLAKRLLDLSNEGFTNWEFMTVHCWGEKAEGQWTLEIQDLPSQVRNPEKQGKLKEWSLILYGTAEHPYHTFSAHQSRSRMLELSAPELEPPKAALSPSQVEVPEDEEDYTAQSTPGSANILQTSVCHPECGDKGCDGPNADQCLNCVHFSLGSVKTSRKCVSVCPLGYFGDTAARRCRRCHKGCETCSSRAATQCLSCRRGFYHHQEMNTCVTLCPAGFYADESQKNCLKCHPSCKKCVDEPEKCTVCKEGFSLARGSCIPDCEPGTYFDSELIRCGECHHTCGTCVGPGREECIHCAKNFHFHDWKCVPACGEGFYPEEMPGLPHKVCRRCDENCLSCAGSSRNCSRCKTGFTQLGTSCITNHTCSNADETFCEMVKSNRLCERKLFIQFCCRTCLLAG
# Procedure, shortened: (§1)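 Human enzymes were expressed in Drosophila S2 cells and purified. Fluorogenic pyroGlu-RTKR-AMC was used at fixed concentration with varied inhibitor, 37 °C over 1 h. Buffers: furin, 100 mM Hepes pH 7.5, 1 mM CaCl2, 1 mM β-mercaptoethanol, 1.8 mg/mL BSA; PACE4 and PC7, 20 mM Bis-Tris pH 6.5, 1 mM CaCl2, 1.8 mg/mL BSA; PC2, same buffer at pH 5.7. Ki from IC50 (Cheng–Prusoff), or apparent Ki (Morrison) for tight binders. Triplicate, mean ± SD.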
# [2] = Acute toxicity in human DU145 cells assessed as cell death/lysis at 100 uM after 4 hrs by LDH assay; type: cell-based, DU-145; conditions: read-out: INH
# Procedure, shortened: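 DU145 cells (RPMI 1640, 5% FBS, 37 °C, 5% CO2) plated; 24 h later peptides added at 100 μM. After 4 h, release of lactate dehydrogenase into the medium was quantified enzymatically with a commercial LDH cytotoxicity kit as the measure of acute membrane damage/lysis.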
# PC-3 [3] = experiment: Cytotoxicity against human PC3 cells after 72 hrs by MTT assay; type: functional, cell-based; conditions: PC-3, 72 h
# Procedure, shortened: (§2)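 Prostate cancer cells were kept in RPMI 1640 at 37 °C, 5% CO2, with 5% FBS for DU145 and 10% FBS for LNCaP and PC3. After 24 h, medium was changed and peptides added at various concentrations, up to 350 μM. Viability was read by MTT after 72 h treatment. IC50 from dose–response curves, triplicate, mean ± SEM.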
# Furin = Furin (Homo sapiens, UniProt P09958); experiment: Inhibition of human recombinant furin expressed in drosophila schneider 2 cells using pyroGlu-Arg-Thr-Lys-Arg-AMC as substrate after 1 hr; procedure, shortened: as §1
# LNCaP [4] = experiment: Cytotoxicity against human LNCAP cells after 72 hrs by MTT assay; type: functional, cell-based; procedure, shortened: as §2
# DU-145 [5] = experiment: Cellular uptake in human DU145 cells after 1 hr by propidium iodide staining-based FACS analysis; type: ADME, cell-based; conditions: du-145, 1 h
# Procedure, shortened: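 FITC-βAla-labelled peptides at 10 μM were given to DU145 cells for 1 h in serum-free RPMI. Cells were collected, then washed twice with 0.05% trypsin (5 min, 37 °C) to strip membrane-bound peptide. Propidium iodide (10 μg/mL, 2 min) excluded damaged cells. FACS read 10 000 events/sample as geometric mean fluorescence, against untreated-cell autofluorescence.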
# DU-145 [6] = experiment: Cytotoxicity against human DU145 cells after 72 hrs by MTT assay; type: functional, cell-based; conditions: DU-145, 72 h; procedure, shortened: as §2
# Plasma = experiment: Drug degradation in CD-1 mouse plasma at 0.5 ug/uL after 30 mins by MALDI-TOF MS analysis; type: ADME, cell-free; conditions: 0.5 h
# Procedure, shortened: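 For fragment mapping, 100 μg peptide was incubated in murine plasma at 37 °C. At each time point, plasma samples were quenched with 3% TFA. Proteins were precipitated with 2 volumes acetonitrile and centrifuged at 17 000g. Supernatants were analyzed by MALDI-TOF MS for C-terminally truncated fragments.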
# [7] = Half life in CD-1 mouse plasma at 0.5 ug/uL by RP-HPLC analysis; type: ADME, cell-free
# Procedure, shortened: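 Peptides at 0.5 μg/μL were incubated at 37 °C in heparinized plasma pooled from mixed-sex CD1 mice. At each time point the reaction was stopped with 1 M guanidinium-HCl, then acetonitrile, and proteins were spun out. Supernatant peptide AUC (RP-HPLC) was compared with non-incubated samples. Half-life came from a one-phase decay fit. Run ≥3 times, duplicate per time point.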
# LNCaP [8] = experiment: Cytotoxicity against human LNCAP cells up to 350 uM after 72 hrs by MTT assay; type: functional; procedure, shortened: as §2
# DU-145 [9] = experiment: Cytotoxicity against human DU145 cells up to 350 uM after 72 hrs by MTT assay; type: functional; procedure, shortened: as §2
# PC-3 [10] = experiment: Cytotoxicity against human PC3 cells up to 350 uM after 72 hrs by MTT assay; type: functional; procedure, shortened: as §2
# [11] = target: T2, Neuroendocrine convertase 2 (Homo sapiens, UniProt P16519); experiment: Inhibition of human PC2 expressed in drosophila schneider 2 cells using pyroGlu-Arg-Thr-Lys-Arg-AMC as substrate after 1 hr; procedure, shortened: as §1
# T2 sequence (P16519 whole entry): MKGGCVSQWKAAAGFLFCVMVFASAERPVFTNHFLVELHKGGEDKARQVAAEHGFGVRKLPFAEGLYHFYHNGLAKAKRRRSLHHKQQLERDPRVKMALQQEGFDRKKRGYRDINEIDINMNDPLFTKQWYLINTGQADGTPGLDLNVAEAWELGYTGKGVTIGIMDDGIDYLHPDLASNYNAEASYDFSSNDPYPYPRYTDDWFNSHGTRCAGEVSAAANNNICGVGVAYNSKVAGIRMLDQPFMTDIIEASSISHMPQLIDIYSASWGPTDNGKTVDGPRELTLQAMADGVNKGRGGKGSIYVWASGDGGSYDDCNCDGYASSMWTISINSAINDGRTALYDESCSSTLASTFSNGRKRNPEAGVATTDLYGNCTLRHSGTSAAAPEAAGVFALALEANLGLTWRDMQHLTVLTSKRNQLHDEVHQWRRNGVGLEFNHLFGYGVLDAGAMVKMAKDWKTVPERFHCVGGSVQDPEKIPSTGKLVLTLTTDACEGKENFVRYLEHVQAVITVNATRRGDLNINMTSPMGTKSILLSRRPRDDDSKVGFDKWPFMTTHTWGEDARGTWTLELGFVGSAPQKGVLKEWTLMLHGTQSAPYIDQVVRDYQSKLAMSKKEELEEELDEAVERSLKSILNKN
# [12] = target: T3, Proprotein convertase subtilisin/kexin type 7 (Homo sapiens, UniProt Q16549); experiment: Inhibition of human PC7 expressed in drosophila schneider 2 cells using pyroGlu-Arg-Thr-Lys-Arg-AMC as substrate after 1 hr; procedure, shortened: as §1
# T3 sequence (Q16549 whole entry): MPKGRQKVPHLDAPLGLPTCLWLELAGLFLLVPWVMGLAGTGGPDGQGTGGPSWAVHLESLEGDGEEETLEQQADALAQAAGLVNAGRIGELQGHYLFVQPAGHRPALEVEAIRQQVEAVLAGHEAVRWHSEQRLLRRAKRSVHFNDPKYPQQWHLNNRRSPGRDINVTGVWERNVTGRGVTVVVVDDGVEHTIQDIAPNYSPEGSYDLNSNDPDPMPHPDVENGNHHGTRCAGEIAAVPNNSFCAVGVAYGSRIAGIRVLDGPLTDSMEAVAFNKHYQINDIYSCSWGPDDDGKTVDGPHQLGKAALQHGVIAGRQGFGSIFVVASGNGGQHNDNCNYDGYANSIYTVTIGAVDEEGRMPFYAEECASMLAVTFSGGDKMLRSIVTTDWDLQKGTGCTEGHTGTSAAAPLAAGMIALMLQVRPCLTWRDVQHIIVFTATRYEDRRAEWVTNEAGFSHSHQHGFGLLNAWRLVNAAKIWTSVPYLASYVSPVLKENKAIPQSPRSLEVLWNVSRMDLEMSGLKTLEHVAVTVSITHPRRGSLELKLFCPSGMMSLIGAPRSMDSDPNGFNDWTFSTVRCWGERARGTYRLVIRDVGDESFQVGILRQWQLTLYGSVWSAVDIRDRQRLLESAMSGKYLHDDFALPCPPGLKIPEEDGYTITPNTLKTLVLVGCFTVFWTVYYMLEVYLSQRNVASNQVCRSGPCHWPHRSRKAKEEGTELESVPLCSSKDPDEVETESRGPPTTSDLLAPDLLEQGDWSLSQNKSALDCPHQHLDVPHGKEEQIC
# Sequence of Furin (P09958 whole entry): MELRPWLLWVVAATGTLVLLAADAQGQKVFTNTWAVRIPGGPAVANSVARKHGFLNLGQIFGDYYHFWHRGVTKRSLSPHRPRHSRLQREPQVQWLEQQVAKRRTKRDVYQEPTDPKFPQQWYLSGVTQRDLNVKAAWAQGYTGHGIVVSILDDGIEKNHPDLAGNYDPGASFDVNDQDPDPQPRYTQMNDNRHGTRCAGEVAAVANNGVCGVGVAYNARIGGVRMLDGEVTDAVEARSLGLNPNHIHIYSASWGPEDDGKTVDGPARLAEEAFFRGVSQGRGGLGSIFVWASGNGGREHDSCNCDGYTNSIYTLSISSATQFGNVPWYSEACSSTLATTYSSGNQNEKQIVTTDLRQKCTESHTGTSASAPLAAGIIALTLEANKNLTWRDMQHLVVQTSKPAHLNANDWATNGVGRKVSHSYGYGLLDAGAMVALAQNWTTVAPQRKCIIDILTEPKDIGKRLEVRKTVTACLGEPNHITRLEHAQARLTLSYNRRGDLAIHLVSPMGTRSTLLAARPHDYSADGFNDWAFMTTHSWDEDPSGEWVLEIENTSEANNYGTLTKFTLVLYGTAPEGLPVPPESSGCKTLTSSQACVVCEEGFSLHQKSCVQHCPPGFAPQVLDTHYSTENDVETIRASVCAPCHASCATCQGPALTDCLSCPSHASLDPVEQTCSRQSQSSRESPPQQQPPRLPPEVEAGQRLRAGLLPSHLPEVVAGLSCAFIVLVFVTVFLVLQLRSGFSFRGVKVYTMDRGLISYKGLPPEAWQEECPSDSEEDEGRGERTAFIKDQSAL
Compound,Ki [1] [nM],"cytotoxicity at 4 h, 100 µM [2] [%]",IC50 (PC-3 [3]) [nM],Ki (Furin) [nM],IC50 (LNCaP [4]) [nM],Drug uptake (DU-145 [5]),IC50 (DU-145 [6]) [nM],Stability (Plasma),half-life at 0.5 ug/uL [7] [h],inhibition (INH) (LNCaP [8]) [%],inhibition (INH) (DU-145 [9]) [%],inhibition (INH) (PC-3 [10]) [%],Ki [11] [nM],Ki [12] [nM]
CC(=O)N[C@H](CC(C)C)C(=O)N[C@@H](CC(C)C)C(=O)N[C@@H](CC(C)C)C(=O)N[C@@H](CC(C)C)C(=O)N[C@@H](CCCN=C(N)N)C(=O)N[C@H](C(=O)N[C@@H](CCCCN)C(=O)N[C@@H](CCCN=C(N)N)C(N)=O)C(C)C,24,< 5,190000,760,150000,Active,70000,Unstable,8.6,–,–,–,–,–
CC(=O)N[C@H](CC(C)C)C(=O)N[C@H](CC(C)C)C(=O)N[C@H](CC(C)C)C(=O)N[C@H](CC(C)C)C(=O)N[C@@H](CCCNC(=N)N)C(=O)N[C@H](C(=O)N[C@@H](CCCCN)C(=O)N[C@@H](CCCNC(=N)N)C(N)=O)C(C)C,14000,< 5,–,7300,–,–,–,–,–,<50,<50,<50,–,–
CCCC[C@H](NC(=O)[C@H](CC(C)C)NC(=O)[C@H](CC(C)C)NC(C)=O)C(=O)N[C@@H](CC(C)C)C(=O)N[C@@H](CCCNC(=N)N)C(=O)N[C@H](C(=O)N[C@@H](CCCCN)C(=O)N[C@@H](CCCNC(=N)N)C(N)=O)C(C)C (Ac-LL[Nle]LRVKR-NH2),385,< 5,–,1980,–,–,190000,–,–,<50,–,<50,–,–
CC(=O)N[C@@H](CC(C)C)C(=O)N[C@@H](CC(C)C)C(=O)N[C@@H](CC(C)C)C(=O)N[C@@H](CC(C)C)C(=O)N[C@@H](CCCNC(=N)N)C(=O)N[C@H](C(=O)N[C@@H](CCCCN)C(=O)N[C@@H](CCCNC(=N)N)C(N)=O)C(C)C,20,< 5,–,–,–,Active,–,Unstable,5.1,–,–,<50,–,–
CCCC[C@@H](NC(C)=O)C(=O)N[C@@H](CC(C)C)C(=O)N[C@@H](CC(C)C)C(=O)N[C@@H](CC(C)C)C(=O)N[C@@H](CCCNC(=N)N)C(=O)N[C@H](C(=O)N[C@@H](CCCCN)C(=O)N[C@@H](CCCNC(=N)N)C(N)=O)C(C)C,25,< 5,150000,800,90000,–,80000,–,7.1,–,–,–,–,–
CC(=O)N[C@@H](CC(C)C)C(=O)N[C@@H](CC(C)C)C(=O)N[C@@H](CC(C)C)C(=O)N[C@@H](CC(C)C)C(=O)N[C@@H](CCCN=C(N)N)C(=O)N[C@H](C(=O)N[C@@H](CCCCN)C(=O)NCc1ccc(C(=N)N)cc1)C(C)C (Ac-LLLLRVK-{NH(4-amidinobenzyl)}),3.1,< 5,–,4.3,–,–,–,Unstable,12,–,–,–,0.24,13.8
